Experiments:
[1] = target: Toll-like receptor 1/2 (Mus musculus) (UniProt Q9QUN7+Q9EPQ1); experiment: Agonist activity at TLR1/TLR2 in wild type C57BL/6J mouse macrophages assessed as stimulation of TNF alpha release measured for 4 hrs by ELISA based assay relative to diprovocim-1; assay type: cell-based; parameters: Activity: concentration or dose not given beside the values; conditions: Macrophage
Outline: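 Thioglycolate-elicited peritoneal macrophages from wild type C57BL/6J mice, harvested by PBS lavage 4 d after i.p. 4% thioglycolate. Cultured in DMEM/10% FBS at 37 °C, 5% CO2, seeded at 1 × 10⁵ cells/well and exposed to graded compound concentrations for 4 h, with final DMSO ≤0.5% held constant. LPS served as positive control. Supernatant mouse TNF-α was read by ELISA. EC50 from duplicate means.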

[2] = target: Toll-like receptor 1/2 (Homo sapiens, UniProt O60603+Q15399); experiment: Agonist activity at TLR1/TLR2 in human THP-1 derived macrophages assessed as stimulation of TNF alpha release measured for 4 hrs by ELISA based assay relative to diprovocim-1; assay type: cell-based; parameters: Activity: concentration or dose not given beside the values
Outline: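 THP-1 cells differentiated with 100 nM PMA in RPMI/10% FBS for 24 h, washed, then rested 24 h in fresh medium. Seeded at 0.5 × 10⁵ cells/well and exposed to graded compound concentrations for 4 h, with final DMSO held at 0.1%. LPS served as positive control and DMSO as negative control. Supernatant human TNF-α was read by ELISA. EC50 from duplicate means.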

| Structure (SMILES) | Activity ([1]; filed as agonist) [%] | Activity ([2]; filed as agonist) [%] | Activity [2] [%] | Activity [1] [%] |
| --- | --- | --- | --- | --- |
| COC(=O)CNC(=O)OCCCCCCCCCCCCNC(=O)[C@@H]1CN(C(=O)c2ccc(C(=O)N3C[C@@H](C(=O)N[C@H]4C[C@@H]4c4ccccc4)[C@H](C(=O)N[C@H]4C[C@@H]4c4ccccc4)C3)cc2)C[C@H]1C(=O)N[C@H]1C[C@@H]1c1ccccc1 | 90 | 90 | – | – |
| CC(C)(C)OC(=O)N1CCC[C@H]1C(=O)OCCCCCCCCCCCCNC(=O)[C@@H]1CN(C(=O)c2ccc(C(=O)N3C[C@@H](C(=O)N[C@H]4C[C@@H]4c4ccccc4)[C@H](C(=O)N[C@H]4C[C@@H]4c4ccccc4)C3)cc2)C[C@H]1C(=O)N[C@H]1C[C@@H]1c1ccccc1 | 100 | 90 | – | – |
| CC(C)(C)OC(=O)c1ccc(C(=O)NCC(=O)OCCCCCCCCCCCCNC(=O)[C@@H]2CN(C(=O)c3ccc(C(=O)N4C[C@@H](C(=O)N[C@H]5C[C@@H]5c5ccccc5)[C@H](C(=O)N[C@H]5C[C@@H]5c5ccccc5)C4)cc3)C[C@H]2C(=O)N[C@H]2C[C@@H]2c2ccccc2)cc1 | 130 | 100 | – | – |
| CC(C)(C)Oc1ccc(C(=O)OCCCCCCCCCCCCNC(=O)[C@@H]2CN(C(=O)c3ccc(C(=O)N4C[C@@H](C(=O)N[C@H]5C[C@@H]5c5ccccc5)[C@H](C(=O)N[C@H]5C[C@@H]5c5ccccc5)C4)cc3)C[C@H]2C(=O)N[C@H]2C[C@@H]2c2ccccc2)cc1 | 150 | – | < 50 | – |
| CC(C)(C)OC(=O)NNC(=O)OCCCCCCCCCCCCNC(=O)[C@@H]1CN(C(=O)c2ccc(C(=O)N3C[C@@H](C(=O)N[C@H]4C[C@@H]4c4ccccc4)[C@H](C(=O)N[C@H]4C[C@@H]4c4ccccc4)C3)cc2)C[C@H]1C(=O)N[C@H]1C[C@@H]1c1ccccc1 | 220 | 100 | – | – |
| COC(=O)NCC(=O)OCCCCCCCCCCCCNC(=O)[C@@H]1CN(C(=O)c2ccc(C(=O)N3C[C@@H](C(=O)N[C@H]4C[C@@H]4c4ccccc4)[C@H](C(=O)N[C@H]4C[C@@H]4c4ccccc4)C3)cc2)C[C@H]1C(=O)N[C@H]1C[C@@H]1c1ccccc1 | 120 | 100 | – | – |
| O=C(O)c1ccc(C(=O)NCCOCCCCCCCCCCCCNC(=O)[C@@H]2CN(C(=O)c3ccc(C(=O)N4C[C@@H](C(=O)N[C@H]5C[C@@H]5c5ccccc5)[C@H](C(=O)N[C@H]5C[C@@H]5c5ccccc5)C4)cc3)C[C@H]2C(=O)N[C@H]2C[C@@H]2c2ccccc2)cc1 | 50 | 100 | – | – |
| N#CCC(=O)OCCCCCCCCCCCCNC(=O)[C@@H]1CN(C(=O)c2ccc(C(=O)N3C[C@@H](C(=O)N[C@H]4C[C@@H]4c4ccccc4)[C@H](C(=O)N[C@H]4C[C@@H]4c4ccccc4)C3)cc2)C[C@H]1C(=O)N[C@H]1C[C@@H]1c1ccccc1 | 120 | 130 | – | – |
| O=C(NCCCCCCCCc1ccc(O)cc1)[C@@H]1CN(C(=O)c2ccc(C(=O)N3C[C@@H](C(=O)N[C@H]4C[C@@H]4c4ccccc4)[C@H](C(=O)N[C@H]4C[C@@H]4c4ccccc4)C3)cc2)C[C@H]1C(=O)N[C@H]1C[C@@H]1c1ccccc1 | 380 | 90 | – | – |
| CC(C)(C)OC(=O)/C=C/C(=O)NCC(=O)OCCCCCCCCCCCCNC(=O)[C@@H]1CN(C(=O)c2ccc(C(=O)N3C[C@@H](C(=O)N[C@H]4C[C@@H]4c4ccccc4)[C@H](C(=O)N[C@H]4C[C@@H]4c4ccccc4)C3)cc2)C[C@H]1C(=O)N[C@H]1C[C@@H]1c1ccccc1 | 110 | 90 | – | – |
| CC(C)(C)OC(=O)NCCOCCCCCCCCCCCCNC(=O)[C@@H]1CN(C(=O)c2ccc(C(=O)N3C[C@@H](C(=O)N[C@H]4C[C@@H]4c4ccccc4)[C@H](C(=O)N[C@H]4C[C@@H]4c4ccccc4)C3)cc2)C[C@H]1C(=O)N[C@H]1C[C@@H]1c1ccccc1 | 220 | 100 | – | – |
| O=C(OCCCCCCCCCCCCNC(=O)[C@@H]1CN(C(=O)c2ccc(C(=O)N3C[C@@H](C(=O)N[C@H]4C[C@@H]4c4ccccc4)[C@H](C(=O)N[C@H]4C[C@@H]4c4ccccc4)C3)cc2)C[C@H]1C(=O)N[C@H]1C[C@@H]1c1ccccc1)c1ccc(O)cc1 | 540 | 100 | – | – |
| O=C(CNC(=O)OCC1c2ccccc2-c2ccccc21)OCCCCCCCCCCCCNC(=O)[C@@H]1CN(C(=O)c2ccc(C(=O)N3C[C@@H](C(=O)N[C@H]4C[C@@H]4c4ccccc4)[C@H](C(=O)N[C@H]4C[C@@H]4c4ccccc4)C3)cc2)C[C@H]1C(=O)N[C@H]1C[C@@H]1c1ccccc1 | 170 | 100 | – | – |
| CN(C)CC(=O)OCCCCCCCCCCCCNC(=O)[C@@H]1CN(C(=O)c2ccc(C(=O)N3C[C@@H](C(=O)N[C@H]4C[C@@H]4c4ccccc4)[C@H](C(=O)N[C@H]4C[C@@H]4c4ccccc4)C3)cc2)C[C@H]1C(=O)N[C@H]1C[C@@H]1c1ccccc1 | 140 | 100 | – | – |
| O=C(NCCCCCCCCCCCCOCc1ccc([N+](=O)[O-])cc1)[C@@H]1CN(C(=O)c2ccc(C(=O)N3C[C@@H](C(=O)N[C@H]4C[C@@H]4c4ccccc4)[C@H](C(=O)N[C@H]4C[C@@H]4c4ccccc4)C3)cc2)C[C@H]1C(=O)N[C@H]1C[C@@H]1c1ccccc1 | 230 | 110 | – | – |
| CC(C)[C@H](NC(=O)OC(C)(C)C)C(=O)OCCCCCCCCCCCCNC(=O)[C@@H]1CN(C(=O)c2ccc(C(=O)N3C[C@@H](C(=O)N[C@H]4C[C@@H]4c4ccccc4)[C@H](C(=O)N[C@H]4C[C@@H]4c4ccccc4)C3)cc2)C[C@H]1C(=O)N[C@H]1C[C@@H]1c1ccccc1 | 180 | 100 | – | – |
| O=C(O)CCCCCCCCCCCNC(=O)[C@@H]1CN(C(=O)c2ccc(C(=O)N3C[C@@H](C(=O)N[C@H]4C[C@@H]4c4ccccc4)[C@H](C(=O)N[C@H]4C[C@@H]4c4ccccc4)C3)cc2)C[C@H]1C(=O)N[C@H]1C[C@@H]1c1ccccc1 | 110 | 100 | – | – |
| Cc1ccc(S(=O)(=O)n2cnc(C[C@H](NC(=O)OC(C)(C)C)C(=O)OCCCCCCCCCCCCNC(=O)[C@@H]3CN(C(=O)c4ccc(C(=O)N5C[C@@H](C(=O)N[C@H]6C[C@@H]6c6ccccc6)[C@H](C(=O)N[C@H]6C[C@@H]6c6ccccc6)C5)cc4)C[C@H]3C(=O)N[C@H]3C[C@@H]3c3ccccc3)c2)cc1 | 110 | 90 | – | – |
| C[C@@H](NC(=O)OC(C)(C)C)C(=O)OCCCCCCCCCCCCNC(=O)[C@@H]1CN(C(=O)c2ccc(C(=O)N3C[C@@H](C(=O)N[C@H]4C[C@@H]4c4ccccc4)[C@H](C(=O)N[C@H]4C[C@@H]4c4ccccc4)C3)cc2)C[C@H]1C(=O)N[C@H]1C[C@@H]1c1ccccc1 | 200 | 110 | – | – |
| O=C(O)CNC(=O)CCCCCCCCCCCNC(=O)[C@@H]1CN(C(=O)c2ccc(C(=O)N3C[C@@H](C(=O)N[C@H]4C[C@@H]4c4ccccc4)[C@H](C(=O)N[C@H]4C[C@@H]4c4ccccc4)C3)cc2)C[C@H]1C(=O)N[C@H]1C[C@@H]1c1ccccc1 | – | 110 | – | 30 |
| Nc1ccc(CCCCCCCCNC(=O)[C@@H]2CN(C(=O)c3ccc(C(=O)N4C[C@@H](C(=O)N[C@H]5C[C@@H]5c5ccccc5)[C@H](C(=O)N[C@H]5C[C@@H]5c5ccccc5)C4)cc3)C[C@H]2C(=O)N[C@H]2C[C@@H]2c2ccccc2)cc1 | 250 | 100 | – | – |
| CC(C)(C)OC(=O)COCCCCCCCCCCCCNC(=O)[C@@H]1CN(C(=O)c2ccc(C(=O)N3C[C@@H](C(=O)N[C@H]4C[C@@H]4c4ccccc4)[C@H](C(=O)N[C@H]4C[C@@H]4c4ccccc4)C3)cc2)C[C@H]1C(=O)N[C@H]1C[C@@H]1c1ccccc1 | 270 | 100 | – | – |
| CC(C)(C)OC(=O)NCCOCCOCCOCCOCCC(=O)OCCCCCCCCCCCCNC(=O)[C@@H]1CN(C(=O)c2ccc(C(=O)N3C[C@@H](C(=O)N[C@H]4C[C@@H]4c4ccccc4)[C@H](C(=O)N[C@H]4C[C@@H]4c4ccccc4)C3)cc2)C[C@H]1C(=O)N[C@H]1C[C@@H]1c1ccccc1 | 150 | 90 | – | – |
| CC(C)(C)OC(=O)N[C@@H](CCCCNC(=O)OCC1c2ccccc2-c2ccccc21)C(=O)OCCCCCCCCCCCCNC(=O)[C@@H]1CN(C(=O)c2ccc(C(=O)N3C[C@@H](C(=O)N[C@H]4C[C@@H]4c4ccccc4)[C@H](C(=O)N[C@H]4C[C@@H]4c4ccccc4)C3)cc2)C[C@H]1C(=O)N[C@H]1C[C@@H]1c1ccccc1 | 200 | 100 | – | – |
| O=C(CNC(=O)OCc1ccccc1)OCCCCCCCCCCCCNC(=O)[C@@H]1CN(C(=O)c2ccc(C(=O)N3C[C@@H](C(=O)N[C@H]4C[C@@H]4c4ccccc4)[C@H](C(=O)N[C@H]4C[C@@H]4c4ccccc4)C3)cc2)C[C@H]1C(=O)N[C@H]1C[C@@H]1c1ccccc1 | 410 | 100 | – | – |
| O=C(CO)OCCCCCCCCCCCCNC(=O)[C@@H]1CN(C(=O)c2ccc(C(=O)N3C[C@@H](C(=O)N[C@H]4C[C@@H]4c4ccccc4)[C@H](C(=O)N[C@H]4C[C@@H]4c4ccccc4)C3)cc2)C[C@H]1C(=O)N[C@H]1C[C@@H]1c1ccccc1 | 140 | 100 | – | – |
| CC(C)(C)OC(=O)N[C@@H](Cc1ccccc1)C(=O)OCCCCCCCCCCCCNC(=O)[C@@H]1CN(C(=O)c2ccc(C(=O)N3C[C@@H](C(=O)N[C@H]4C[C@@H]4c4ccccc4)[C@H](C(=O)N[C@H]4C[C@@H]4c4ccccc4)C3)cc2)C[C@H]1C(=O)N[C@H]1C[C@@H]1c1ccccc1 | 220 | 100 | – | – |
| C#CCCCCCCCCCCCCNC(=O)[C@@H]1CN(C(=O)c2ccc(C(=O)N3C[C@@H](C(=O)N[C@H]4C[C@@H]4c4ccccc4)[C@H](C(=O)N[C@H]4C[C@@H]4c4ccccc4)C3)cc2)C[C@H]1C(=O)N[C@H]1C[C@@H]1c1ccccc1 | 180 | 120 | – | – |
